Measurements: ChEMBL document CHEMBL1944560, “Antitumor agents 292. Design, synthesis and pharmacological study of S- and O-substituted 7-mercapto- or hydroxy-coumarins and chromones as potent cytotoxic agents” (2012)

Experiments:
[1] = system: KB; assay: Antiproliferative activity against human KB cells after 72 hrs by SRB assay; assay type: functional
How it was run: (§1)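 Cells fixed in situ with 10% TCA at time of drug addition as time-zero reference. Drug exposure 72 h after attachment, then 10% TCA fixation and 0.4% SRB in 1% HOAc for 10 min. Unbound dye washed off with 1% HOAc, bound dye dissolved in 10 mM trizma base, absorbance read at 515 nm. GI50 is the concentration halving net protein increase relative to control.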

[2] = Antiproliferative activity against human KBVIN cells after 72 hrs by SRB assay; assay type: functional; how it was run: as §1
[3] = system: A549; assay: Antiproliferative activity against human A549 cells after 72 hrs by SRB assay; assay type: functional; settings: A549, 72 h; how it was run: as §1
[4] = system: DU-145; assay: Antiproliferative activity against human DU145 cells after 72 hrs by SRB assay; assay type: functional; settings: DU-145, 72 h; how it was run: as §1
[5] = system: A549; assay: Antiproliferative activity against human A549 cells after 48 hrs by MTT assay; assay type: functional, cell-based
How it was run: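 A549 seeded at 5 × 10^3 cells/well. Exposed to 0.06, 0.23, 0.94, 3.75, 15 or 60 μg/mL for 48 h, then medium replaced. MTT (5 mg/mL solution) added for 4 h at 37 °C, formazan dissolved in DMSO, absorbance at 570 nm. Viability expressed as % of untreated cells. Mean ± SD of three independent experiments.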

[6] = system: A549; assay: Induction of apoptosis in human A549 cells after 48 hrs by DNA fluorochrome Hoechst-staining based fluorescence microscopy; assay type: functional, cell-based
How it was run: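 A549 seeded at 5 × 10^3 cells/well, treated at 0, 1, 5 and 10 µg/mL for 48 h. Monolayer fixed and stained with Hoechst 33258 for 20 min, washed with PBS, examined by fluorescence microscopy. Cells with condensed or fragmented, brightly stained nuclei scored apoptotic. Three independent experiments.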

[7] = system: A549; assay: Induction of cell cycle arrest in human A549 cells assessed as G0/G1 phase cells at 1 mg after 48 hrs by FACS-based flow cytometry (reference value: 26.9%); assay type: functional
[8] = system: A549; assay: Induction of cell cycle arrest in human A549 cells assessed as G0/G1 phase cells at 5 mg after 48 hrs by FACS-based flow cytometry (reference value: 26.9%); assay type: functional
[9] = system: A549; assay: Induction of cell cycle arrest in human A549 cells assessed as G0/G1 phase cells at 10 mg after 48 hrs by FACS-based flow cytometry (reference value: 26.9%); assay type: functional
[10] = system: A549; assay: Induction of cell cycle arrest in human A549 cells assessed as G2/M phase cells at 1 mg after 48 hrs by FACS-based flow cytometry (reference value: 6.36%); assay type: functional
[11] = system: A549; assay: Induction of cell cycle arrest in human A549 cells assessed as G2/M phase cells at 5 mg after 48 hrs by FACS-based flow cytometry (reference value: 6.36%); assay type: functional
[12] = system: A549; assay: Induction of cell cycle arrest in human A549 cells assessed as G2/M phase cells at 10 mg after 48 hrs by FACS-based flow cytometry (reference value: 6.36%); assay type: functional
[13] = system: A549; assay: Induction of cell cycle arrest in human A549 cells assessed as S phase cells at 1 mg after 48 hrs by FACS-based flow cytometry (reference value: 66.74%); assay type: functional
[14] = system: A549; assay: Induction of cell cycle arrest in human A549 cells assessed as S phase cells at 5 mg after 48 hrs by FACS-based flow cytometry (reference value: 66.74%); assay type: functional
[15] = system: A549; assay: Induction of cell cycle arrest in human A549 cells assessed as S phase cells at 10 mg after 48 hrs by FACS-based flow cytometry (reference value: 66.74%); assay type: functional

GI50 [1]	GI50 [3]	GI50 [4]	Compound	GI50 [2]	further results
> 25.8 µM	> 25.8 µM	> 25.8 µM	COc1cc(CSc2ccc3c(C)cc(=O)oc3c2)c([N+](=O)[O-])cc1OC	> 25.8 µM	
0.00412 µM	0.00546 µM	0.00386 µM	CC(=O)O[C@H]1C(=O)[C@@]2(C)[C@H]([C@H](OC(=O)c3ccccc3)[C@]3(O)C[C@H](OC(=O)[C@H](O)[C@@H](NC(=O)c4ccccc4)c4ccccc4)C(C)=C1C3(C)C)[C@]1(OC(C)=O)CO[C@@H]1C[C@@H]2O [PACLITAXEL]	> 1 µM	
> 27.6 µM	> 27.6 µM	> 27.6 µM	CCc1cc(=O)c2ccc(OCc3cccc(C(F)(F)F)c3)c(C)c2o1	> 27.6 µM	
28.6 µM	24.9 µM	24.1 µM	CCc1cc(=O)c2ccc(OCc3cccc(C)c3)c(C)c2o1	24.9 µM	
> 35.3 µM	> 35.3 µM	> 35.3 µM	Cc1cc(=O)oc2cc(SCc3ccncc3)ccc12	> 35.3 µM	
> 36.2 µM	> 36.2 µM	> 36.2 µM	Cc1cc(=O)oc2cc(SC3CCOC3=O)ccc12 (stereo not given)	> 36.2 µM	
> 29.2 µM	> 29.2 µM	> 29.2 µM	COc1cc(CSc2ccc3c(C)cc(=O)oc3c2)cc(OC)c1	> 29.2 µM	
> 29.5 µM	> 29.5 µM	> 29.5 µM	CCc1cc(=O)c2ccc(OCC(C)C)c(CBr)c2o1	> 29.5 µM	
> 30.8 µM	> 30.8 µM	> 30.8 µM	CCc1cc(=O)c2ccc(OC(C)C)c(CBr)c2o1	> 30.8 µM	
> 28.5 µM	> 28.5 µM	> 28.5 µM	Cc1cc(=O)oc2cc(SCc3cccc(C(F)(F)F)c3)ccc12	> 28.5 µM	
16 µM	15.3 µM	> 25.6 µM	COc1ccc(Br)c(CSc2ccc3c(C)cc(=O)oc3c2)c1	> 25.6 µM	
14.8 µM	17.4 µM	15.5 µM	Cc1cc(=O)oc2cc(SCc3cccc(OC(F)(F)F)c3)ccc12	15.3 µM	
> 33.6 µM	> 33.6 µM	> 33.6 µM	CCc1oc2c(C)c(OC)ccc2c(=O)c1Br	23.2 µM	
> 31.3 µM	> 31.3 µM	> 31.3 µM	CCc1cc(=O)c2ccc(OCc3cccc(C#N)c3)c(C)c2o1	> 31.3 µM	
2.06 µM	7.7 µM	14.1 µM	COC(=O)c1cccc(CSc2ccc3c(C)cc(=O)oc3c2)c1	5.41 µM	
> 30 µM	> 30 µM	> 30 µM	CCc1cc(=O)c2ccc(Sc3cccc(Cl)[n+]3[O-])cc2o1	> 30 µM	
15.6 µM	19.8 µM	20.9 µM	CCOc1ccc2c(=O)cc(C(C)Br)oc2c1CBr (stereo not given)	12.8 µM	
> 33.7 µM	> 33.7 µM	> 33.7 µM	Cc1cccc(CSc2ccc3c(C)cc(=O)oc3c2)c1	> 33.7 µM	

GI50 [1]	GI50 [3]	GI50 [4]	Compound	GI50 [2]	further results
> 32.1 µM	> 32.1 µM	> 32.1 µM	CCOc1ccc2c(=O)cc(CC)oc2c1CBr	> 32.1 µM	
22.6 µM	> 30.8 µM	> 30.8 µM	CCc1oc2c(C)c(OC(C)C)ccc2c(=O)c1Br	5.84 µM	
> 33.6 µM	> 33.6 µM	> 33.6 µM	CCc1cc(=O)c2ccc(OC)c(CBr)c2o1	> 33.6 µM	
15.1 µM	> 26.6 µM	> 26.6 µM	COc1ccc2c(=O)cc(C(C)Br)oc2c1CBr (stereo not given)	17 µM	
> 35.3 µM	> 35.3 µM	> 35.3 µM	Cc1cc(=O)oc2cc(SCc3cccnc3)ccc12	> 35.3 µM	
> 31.5 µM	> 31.5 µM	> 31.5 µM	CCc1cc(=O)c2ccc(Sc3cccc(Cl)n3)cc2o1	> 31.5 µM	
> 26.8 µM	> 26.8 µM	> 26.8 µM	CCc1oc2c(C)c(OCc3ccccc3)ccc2c(=O)c1Br	> 26.8 µM	
> 32 µM	> 32 µM	> 32 µM	COc1cccc(CSc2ccc3c(C)cc(=O)oc3c2)c1	> 32 µM	
12.8 µM	12.8 µM	15.5 µM	CC(C)Oc1ccc2c(=O)cc(C(C)Br)oc2c1CBr (stereo not given)	11.4 µM	
> 35.3 µM	> 35.3 µM	> 35.3 µM	Cc1cc(=O)oc2cc(SCc3ccccn3)ccc12	> 35.3 µM	
> 34 µM	> 34 µM	27.7 µM	CCc1cc(=O)c2ccc(OCc3ccccc3)c(C)c2o1	24.8 µM	
0.92 µM	2.11 µM	1.15 µM	Cc1cc(=O)oc2cc(Sc3cccc(Cl)n3)ccc12	0.92 µM	Activity [5]: Dose-dependent effect; Activity [6]: Dose-dependent effect; Activity [7]: 5.02%; Activity [8]: 0.67%; Activity [9]: 0.12%; Activity [10]: 83.58%; Activity [11]: 88.98%; Activity [12]: 83.86%; Activity [13]: 11.4%; Activity [14]: 10.36%; Activity [15]: 16.03%
10.9 µM	8.71 µM	10.5 µM	CC(C)COc1ccc2c(=O)cc(C(C)Br)oc2c1CBr (stereo not given)	9.45 µM	
> 28.8 µM	> 28.8 µM	> 28.8 µM	CCc1cc(=O)c2ccc(Sc3cccc(Cl)[n+]3[O-])c(C)c2o1	> 28.8 µM	
> 22.7 µM	> 22.7 µM	> 22.7 µM	CCc1oc2c(C)c(OCc3cccc(C(F)(F)F)c3)ccc2c(=O)c1Br	> 22.7 µM	
> 32.5 µM	> 32.5 µM	> 32.5 µM	Cc1cc(=O)oc2cc(SCc3cccc(C#N)c3)ccc12	> 32.5 µM	
> 31.3 µM	> 31.3 µM	> 31.3 µM	Cc1cc(=O)oc2cc(Sc3cccc(Cl)[n+]3[O-])ccc12	24.5 µM	
> 30.1 µM	> 30.1 µM	> 30.1 µM	CCc1cc(=O)c2ccc(Sc3cccc(Cl)n3)c(C)c2o1	23.9 µM	
